Compound activity deposited in PubChem BioAssay by several laboratories.
STAT1 act – STAT1 signaling activation; NIH 3T3 STAT1-luciferase reporter, IFN-gamma, luminescence; 100% = IFN-gamma alone, no compound; activation (% of control), % at 5.5 µM; hit rate 2.6% among 200,000; AID 932;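 active = activation above the screen-wide mean activation plus 3 SD, cut at about 130% in these data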;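 note: raw ratio to IFN-gamma control signal so 100% means no change and 0% no light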
NF-kB neuron act – compounds increasing NF-kB expression in human neuronal cells; NF-kB reporter expression; active compounds read high; fold change at 12.5 µM; hit rate 1.6% among 190,000; in the data active = fold change above about 3.3
SDO1 yeast rescue – restores growth of sdo1-depleted yeast | S. cerevisiae sdo1-depleted JHY4D growth rescue, OD600 30 h; active compounds read high; pdr5 snq2 efflux-pump mutant strain | z-score at 10 µM | hit rate 0.21% among 140,000 | AID 817;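 active = z-score above 3 at both the 24 hr and the 30 hr optical density reads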;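 note: z-score against mean and SD of all compound wells on the same plate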
FLuc stim CS – firefly luciferase counter-screen for stimulation assays | P08659 | ATPlite luciferase biochemical, luminescence, 10 min; 0 = ATP-free wells, 1 = DMSO control | activation factor at 10 µM | 200,000 tested, under 10 active | AID 1027;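 active = luciferase activation factor, scaled between plate controls, of at least 2 with compound at 10 µM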
Target sequence (P08659 whole entry, looked up): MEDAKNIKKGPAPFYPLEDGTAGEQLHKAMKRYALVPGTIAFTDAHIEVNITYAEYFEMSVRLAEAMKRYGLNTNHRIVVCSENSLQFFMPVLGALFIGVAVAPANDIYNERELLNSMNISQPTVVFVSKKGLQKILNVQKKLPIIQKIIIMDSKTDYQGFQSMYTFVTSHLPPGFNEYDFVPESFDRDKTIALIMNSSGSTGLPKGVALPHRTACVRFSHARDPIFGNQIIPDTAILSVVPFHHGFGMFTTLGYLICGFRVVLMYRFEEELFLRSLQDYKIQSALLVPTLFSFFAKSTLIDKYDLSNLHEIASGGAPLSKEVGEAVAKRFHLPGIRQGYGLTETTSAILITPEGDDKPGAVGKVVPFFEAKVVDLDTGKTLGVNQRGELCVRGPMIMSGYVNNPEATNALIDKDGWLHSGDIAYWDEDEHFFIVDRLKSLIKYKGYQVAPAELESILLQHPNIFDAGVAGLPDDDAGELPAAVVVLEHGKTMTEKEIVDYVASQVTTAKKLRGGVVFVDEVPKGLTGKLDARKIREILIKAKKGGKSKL
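Assay system: Luciferase/luciferin reagent mix; Medium: PBS as buffer for the ATP substrate; Dosing: test compounds dosed from 2 mM stocks in 100% DMSO; Times: 10 min, room temperature; Signal: luminescence from luciferase reaction; Read-out: luciferase activation; Controls: No-ATP low control, compound-free enzyme-plus-ATP high control.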
FLuc inh counter – counter-screen for luciferase assay inhibitors: firefly luciferase inhibition. P08659. ATPLite firefly luciferase biochemical luminescence, 10 min. inhibition, % at 10 µM. hit rate 1.5% among 200,000;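 active = inhibition above about 50% when tested at 10 µM, limit read from the data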
APP 5'UTR act – APP 5'UTR luciferase reporter activation; SH-SY5Y APP 5'UTR luciferase reporter, luminescence; zero percent = DMSO vehicle wells; activation, % at 2 µM; hit rate 1% among 190,000; AID 1276;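 active = activation above a set limit, based on mean plus 3 SD of controls, cut at about 140% in these data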
STAT1 activ conf – STAT1 activation, confirmation assay. shares compounds with STAT1 act. NIH 3T3 STAT1-luciferase reporter, IFN-gamma potentiation, luminescence; 100% = IFN-gamma EC80 alone, no compound. activation (% of control), % at 5.7 µM. hit rate 97% among 1,200. AID 1262;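 active = activation above a set limit carried over from the earlier primary STAT1 screen, cut at about 140% in these data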;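 note: simple ratio to median IFN-gamma plus DMSO wells so 0% means no light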
NFkB act STAT1ct – NF-kappaB activation in STAT1 activator counter-screen. shares compounds with STAT1 act. HEK293T NF-kB luciferase reporter, TNF-alpha stimulated, luminescence; 100% = TNF-alpha with vehicle only. activation (% of control), % at 5.7 µM. hit rate 43% among 1,200;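 active = activation above the mean of solvent-only control wells plus 3 SD, set per campaign, cut at about 130% in these data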;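 note: TNF-alpha given at a submaximal dose yielding about 80% of full reporter signal; values are well signal over median control so 100% means no change and 0% no light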
STAT3 act 2 – human STAT3 activation in STAT1 activator counter-screen | shares compounds with STAT1 act | U3A cells STAT3-luciferase reporter, IL-6, luminescence; cells lack STAT1; 100 = IL-6 alone, no compound effect | activation (% of control), % at 5.7 µM | hit rate 46% among 1,200 | AID 1316;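 active = activation above the solvent-only control well mean plus 3 SD, set per plate batch, cut at about 110% in these data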;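 note: 0% = no luminescence and 100% = median IL-6 plus DMSO wells; higher means more STAT3 reporter activation so hits are non-selective activators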
Numbers without * were called inactive; x = no result shown. Hits are enriched below; roughly 4.3% of the tested compounds scored in any of these assays.

SMILES | STAT1 act | NF-kB neuron act | SDO1 yeast rescue | FLuc stim CS | FLuc inh counter | APP 5'UTR act | STAT1 activ conf | NFkB act STAT1ct | STAT3 act 2
CCOc1ccc(N(CC(=O)NCCc2ccc(Cl)cc2)S(=O)(=O)c2c(C)[nH]c(=O)[nH]c2=O)cc1 | 109 | 0.92 | x | 1.1 | -8 | 12 | x | x | x
CCc1ccc(/C=N/NC(=O)c2c[nH]c3ccccc23)s1 | 154* | 2.1 | -0.77 | 0.8 | 24 | 122 | 189* | 126 | 115*
Cc1cc2nc(-c3ccc(NC(=O)C(C)C)cc3)oc2cc1C | 180* | 3.4* | -0.36 | 0.9 | 12 | 140* | 237* | 146* | 118*
COc1ccc(/C=C2\COc3ccccc3C2=O)cc1OC | 93 | 1.1 | -1.7 | 0.9 | 11 | 16 | x | x | x
Nc1nc(COc2ccccc2)cs1 | 102 | 1.4 | 0.42 | 1 | -3 | 17 | x | x | x
C/C(=N/NC(=O)CC1N=C(Cc2ccccc2)NNC1=O)c1cccnc1 (configuration not stated) | 108 | 0.97 | x | 1 | -4 | -1 | x | x | x
O=C(/C=C/Nc1ccc(Oc2ccccc2Cl)cc1)c1ccco1 | 155* | 6.2* | x | 0.7 | 29 | 93 | 178* | 144* | 135*
COc1ccc2c(c1)CCC/C2=N\NC(=O)c1ccoc1C | 151* | 1.7 | 1.1 | 0.8 | 15 | 108 | 129* | 117 | 100
N/C(=N\OC(=O)c1ccc2c(c1)OCO2)c1ccc(Cl)cc1 | 153* | 5.9* | -2.6 | 0.2 | 84* | 101 | 187* | 130 | 102
C=CCNc1ncnc2c1cnn2-c1ccc(Cl)cc1 | 177* | 5.4* | -0.38 | 0.6 | 39 | 239* | 266* | 133 | 108
Cn1c(CNC(=O)OC(C)(C)C)n[nH]c1=S | 100 | 0.97 | x | 1.1 | -8 | 13 | x | x | x
COC(=O)N/N=C(\C)c1ccc(Br)cc1 | 112 | 1.5 | -0.92 | 0.9 | 9 | -16 | x | x | x
Cc1cnc(NC(=O)c2ccc3c(c2)C(=O)N(Cc2ccco2)C3=O)s1 | 106 | 1.2 | -0.34 | 0.9 | 6 | -15 | x | x | x
COCCNS(=O)(=O)c1cc(C(=O)O)ccc1OC | 91 | 1.1 | x | 1.1 | -6 | -2 | x | x | x
O=C(Nc1ccc(N=Nc2ccccc2)cc1)c1ccccc1Cl | 180* | 2.3 | -0.66 | 1 | -4 | 158* | 204* | 153* | 120*
CC(C)COC(=O)n1c(SCC(=O)N(C)C)nc2ccccc21 | 98 | 1.4 | -1.4 | 1 | 0 | 0 | x | x | x
Oc1c(Cl)cc(Cl)cc1CNc1ccc(Br)cn1 | 104 | 1.4 | -2.6 | 1 | -3 | 4 | x | x | x
Oc1ccc(N=Nc2n[nH]c(-c3ccccc3)n2)cc1 | 172* | 6.3* | 0.65 | 0.4 | 59* | 146* | 185* | 122 | 105
Cc1ccc(/C=C/C(=O)N2CCCC(C)C2)cc1 (configuration not stated) | 168* | 4.5* | -0.34 | 0.3 | 75* | 125 | 193* | 124 | 101
Cn1cc(NC(=O)OCc2ccc(Cl)cc2)c(C(F)(F)F)n1 | 178* | 3.5* | x | 1 | -4 | 7 | 165* | 125 | 110
COc1cccc(NC(=O)CSc2ncnc3c2oc2ccccc23)c1 | 95 | 1 | -0.52 | 1 | -1 | -2 | x | x | x
N#Cc1ccsc1NC(=O)COC(=O)c1ccc(NC(N)=O)cc1 | 166* | 1.1 | x | 0.9 | 6 | 128 | 199* | 137* | 141*
CC(C)C(=O)OCC(=O)Nc1ccc(N=Nc2ccccc2)cc1 | 151* | 5.1* | -0.16 | 1 | -3 | 170* | 184* | 140* | 117*
COc1ccc(N/C=C/C(=O)c2ccc(C)cc2)c([N+](=O)[O-])c1 | 153* | x | x | x | x | 130 | 218* | 121 | 99
O=C(/C=C/c1ccccc1)c1ccccc1 | 112 | 1.5 | -0.76 | 0.5 | 47 | 11 | x | x | x
SMILES | STAT1 act | NF-kB neuron act | SDO1 yeast rescue | FLuc stim CS | FLuc inh counter | APP 5'UTR act | STAT1 activ conf | NFkB act STAT1ct | STAT3 act 2
O=C(c1cc2cc([N+](=O)[O-])ccc2s1)N1CCOCC1 | 101 | 1.1 | x | 1 | 1 | -19 | x | x | x
CC(=O)c1cccc(Nc2ccc(-c3ccccc3F)nn2)c1 | 152* | 2.1 | x | 0.7 | 29 | 134 | 179* | 130 | 103
CCc1c(C)nc(Nc2nc(C)c3ccc(OC)cc3n2)[nH]c1=O | 119 | 0.52 | -2.3 | 1 | 1 | -3 | x | x | x
Cc1nc2ccc3nc(NC(=O)c4ccco4)sc3c2s1 | 164* | x | x | x | x | 125 | 170* | 127 | 109
CN1/C(=C\C(=O)c2cccs2)C(C)(C)c2ccccc21 | 127 | 1.1 | -1.1 | 1.1 | -7 | -2 | x | x | x
Cc1[nH]n(-c2ccccc2)c(=S)c1C=Nc1ccc([N+](=O)[O-])cc1 | 90 | 1.3 | 0.15 | 0.9 | 12 | -11 | x | x | x
CCn1c(C)nc2cc(C(=O)NNC(=S)Nc3ccccc3)ccc21 | 160* | 1.9 | x | 0.6 | 39 | 185* | 228* | 141* | 118*
Cn1cc(-c2nnc(-c3ccccc3)o2)c2ccccc21 | 159* | 5.2* | -0.37 | 0.4 | 59* | 130 | 258* | 118 | 130*
O=C(OCc1cc(=O)n2cc(Br)ccc2n1)C1COc2ccccc2O1 (configuration not stated) | 104 | 1.3 | 0.25 | 1.1 | -10 | -9 | x | x | x
O=C(N/N=C/c1cccc(F)c1)NC1CCCCC1 | 120 | 1.4 | -0.49 | 1 | 3 | 13 | x | x | x
N#C/C(=N\Nc1ccc(F)cc1)C(=N)N1CCCCC1 | 155* | 8.2* | 0.3 | 0.5 | 55* | 138* | 216* | 127 | 115*
Oc1sc(C=Nc2ccccc2)c2ccccc12 | 166* | 8.1* | -1.7 | 0.9 | 10 | 153* | 209* | 141* | 108
Cc1sc2ncnc(NCCCN3CCCC3=O)c2c1C | 88 | 1 | x | 1 | -2 | 3 | x | x | x
Cc1c(-c2nc(N)nc(Nc3ccccc3)n2)oc2ccccc12 | 164* | 3 | -2.2 | 1 | -4 | 154* | 211* | 148* | 107
Cc1occc1C(=O)Nc1cc(C(C)(C)C)on1 | 152* | 4.5* | 0.71 | 0.7 | 29 | 148* | 191* | 127 | 122*
